PMI act satM6P = human PMI activators, high substrate, primary screen, biochemical, fluorescence intensity, near-saturating mannose 6-phosphate; Mannose-6-phosphate isomerase (Homo sapiens), P34949; coupled PMI enzyme assay, resazurin fluorescence, 20 min; hits give high values; 1 = untreated enzyme, 0 = substrate-free blank; activation factor at 20 µM; 190,000 compounds, 0.34% hits;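 active = activation factor of 2 or more at 20 µM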
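Material: human phosphomannose isomerase with PGI, G6PDH, diaphorase coupling enzymes; amount: PMI at 15 ng/mL final; also added: Mannose-6-phosphate 1.0 mM (near-saturating) plus 0.22 mM NADP+; incubation: enzyme reaction with compound 20 min at room temperature; signal: resorufin fluorescence (Ex 544/Em 590 nm) from resazurin via diaphorase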
G6PDH counter = L. mesenteroides G6PDH inhibitors, counter-screen for G6PDH-coupled screening assays, biochemical, Leuconostoc mesenteroides enzyme | glucose-6-phosphate dehydrogenase [Leuconostoc mesenteroides] | Purified L. mesenteroides G6PDH, diaphorase/resazurin coupled fluorescence, 45 min | inhibition, % at 5 µM | 200,000 compounds, 0.12% hits | AID 1020, 2008; in the data active = inhibition above about 50%
p97 ATPase inh = inhibitors of human p97 ATPase, primary screen, biochemical; Transitional endoplasmic reticulum ATPase (Homo sapiens), P55072; 220,000 compounds, 0.42% hits; inhibition, % at 8 µM; recombinant p97 ATPase, Kinase-Glo ATP luminescence, 3 h; in the data active = inhibition above about 15%
Target sequence (P55072 whole entry, looked up): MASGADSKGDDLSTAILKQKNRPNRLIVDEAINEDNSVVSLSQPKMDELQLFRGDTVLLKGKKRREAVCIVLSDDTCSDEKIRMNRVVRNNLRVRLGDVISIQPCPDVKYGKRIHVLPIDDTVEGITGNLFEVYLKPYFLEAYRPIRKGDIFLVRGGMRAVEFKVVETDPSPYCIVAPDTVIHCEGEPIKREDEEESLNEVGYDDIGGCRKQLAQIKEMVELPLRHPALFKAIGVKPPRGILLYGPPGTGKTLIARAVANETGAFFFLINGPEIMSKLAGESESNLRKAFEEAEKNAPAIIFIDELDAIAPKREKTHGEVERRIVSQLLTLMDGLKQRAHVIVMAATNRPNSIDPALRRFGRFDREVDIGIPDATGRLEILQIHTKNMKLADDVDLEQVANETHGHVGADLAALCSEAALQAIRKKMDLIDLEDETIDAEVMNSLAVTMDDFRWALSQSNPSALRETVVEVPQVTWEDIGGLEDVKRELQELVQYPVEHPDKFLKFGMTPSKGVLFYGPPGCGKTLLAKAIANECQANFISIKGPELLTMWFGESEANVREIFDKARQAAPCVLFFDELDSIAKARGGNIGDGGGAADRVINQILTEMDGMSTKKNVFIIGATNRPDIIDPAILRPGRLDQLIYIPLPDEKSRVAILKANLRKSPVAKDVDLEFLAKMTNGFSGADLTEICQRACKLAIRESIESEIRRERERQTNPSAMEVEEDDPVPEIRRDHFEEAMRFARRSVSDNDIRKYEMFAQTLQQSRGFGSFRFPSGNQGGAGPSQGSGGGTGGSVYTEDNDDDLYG
DTT redox prof = compounds producing H2O2 with reducing agent – biochemical, NIH compound library profiling, artefact control for MLSCN library redox annotation, primary screen | DTT-dependent redox cycling H2O2, phenol red/HRP absorbance; 100% = 100 µM peroxide control, 0% = buffer | activation, % at 10 µM | 200,000 compounds, 0.03% hits | AID 878, 2007;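 active = activation of at least 50% relative to the plate's high and low controls in the primary single-dose screen; inactive = activation below 50%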;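 note: compound incubated with DTT at 0.8 mM final as the reducing agent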
PMI activator = activators of human PMI, primary screen, biochemical, fluorescence intensity, near-Km mannose 6-phosphate; 190,000 compounds, 0.005% hits; Mannose-6-phosphate isomerase (Homo sapiens), P34949; purified human PMI, coupled resazurin fluorescence, 20 min; hits give high values; 1 = vehicle control, 0 substrate-free wells; activation factor at 20 µM; AID 1214, 2008;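 active = activation factor of 2 or more at 20 µM, relative to plate controls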
Tb hexokinase = Trypanosoma brucei hexokinase 1 inhibitors, primary screen, biochemical, G6PDH-coupled NADH absorbance, MLSCN library; hexokinase 1 [Trypanosoma brucei]; 220,000 compounds, 0.11% hits; inhibition, % at 10 µM; recombinant TbHK1, G6PDH-coupled NADH A340; AID 1430, 2008;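 active = inhibition of 50% or more in the single-dose primary screen; inactive = inhibition below 50%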
p97 confirm = p97 ATPase inhibitors, retest, confirmation, biochemical. shares compounds with p97 ATPase inh. recombinant p97 ATPase, Kinase-Glo ATP luminescence. inhibition, % at 8 µM. 760 compounds, 44% hits. AID 1517, 2009;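 active = percent inhibition of p97 ATPase above a set limit, the primary screen's mean plus 3 SD, cut at about 15% in these data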
Large screens that a line does not name were inactive (follow-up assays come after a bar, where shown). Only some compounds are listed: those with a hit (about 0.91% of all), similar ones and a draw of the others.

CCn1nc([N+](=O)[O-])c(C(C#N)c2nc3cc(C(F)(F)F)ccc3s2)c(Cl)c1=O (stereo not given)	p97 ATPase inh 35 | p97 confirm 42
Nn1cnnc1N/N=C\c1ccc(-c2ccccc2[N+](=O)[O-])o1	p97 ATPase inh 27 | p97 confirm inactive
CCCCn1c(NS(=O)(=O)c2ccccc2)c(S(=O)(=O)c2ccc(C)cc2)c2nc3ccccc3nc21	p97 ATPase inh 25, DTT redox prof 100 | p97 confirm 29
O=C(NC1CCCCC1)Oc1ccccc1	none (no result: PMI act satM6P, G6PDH counter, DTT redox prof, PMI activator)
O=C(CCCN1C(=O)/C(=C/c2ccco2)SC1=S)Nc1cccc(C(=O)O)c1	p97 ATPase inh 33 (no result: PMI act satM6P, G6PDH counter, DTT redox prof, PMI activator) | p97 confirm inactive
Clc1ccc(Nc2ncn[nH]2)c(Cl)c1	none
O=C(c1ccccc1)c1c[nH]cc1-c1ccccc1	none
O=c1[nH]c(S)c(/C=C2\C=Nc3ccccc32)s1	p97 ATPase inh 22 (no result: PMI act satM6P, G6PDH counter, DTT redox prof, PMI activator) | p97 confirm 16
Cc1ccc(C(C(=O)NCc2ccco2)N(C(=O)Cn2nnc3ccccc32)c2ccccc2)o1 (stereo not given)	p97 ATPase inh 16 | p97 confirm inactive
Cc1cc(C2=NNC(=NC3CC3)SC2)c(C)n1-c1ccccc1	none
CCOc1ccc(Br)cc1S(=O)(=O)N1CC(C)OC(C)C1 (stereo not given)	none
Cc1ccc(S(=O)(=O)N2CCOCC(=O)NCCOCCNC(=O)COCC2)cc1	none
COc1cc(/C=N/NC(=O)c2ccncc2)ccc1OCc1cnc(Cl)s1	none
NNC(=O)c1nn(-c2ccc(Cl)cc2)cc1O	none (no result: PMI act satM6P, G6PDH counter, DTT redox prof, PMI activator)
Cc1ccc(S(=O)(=O)c2c(N)n(CCCO)c3nc4ccccc4nc23)cc1	none
CCOc1ccc(N=C2SC(C(=O)Nc3ccccc3C#N)C(N)=C2C(=O)Nc2ccc(Cl)cc2)cc1 (stereo not given)	p97 ATPase inh 19 | p97 confirm 24
Cn1c(-c2ccccc2)c(/C=N/NC(=O)c2ccc(O)cc2)c2ccccc21	p97 ATPase inh 17 (no result: PMI act satM6P, G6PDH counter, DTT redox prof, PMI activator) | p97 confirm 28
O=[N+]([O-])c1ccc(N2CCN(C(=S)Nc3ccc(F)cc3F)CC2)cc1	none
C=CCNC(=O)C(C#N)c1nc2ccccc2nc1N1CCCCCC1 (stereo not given)	p97 ATPase inh 21 | p97 confirm inactive
Cc1cc(/C=C2\SC(=S)NC2=O)c(C)n1-c1ccc(O)cc1	p97 ATPase inh 56 (no result: PMI act satM6P, G6PDH counter, DTT redox prof, PMI activator) | p97 confirm inactive
Cn1c(=O)[nH]c(=O)c2c1nc(N1CCCC1)n2CC(O)COc1ccccc1 (stereo not given)	none
COc1ccc(NC(=O)c2cc(-c3ccco3)nc3ccccc23)cc1S(=O)(=O)N1CCOCC1	none (no result: PMI act satM6P, G6PDH counter, DTT redox prof, PMI activator)
CCCC(=O)Nc1ccc(C(=O)NNC(=O)c2ccco2)cc1	none
COc1ccccc1C(=O)N/N=C/c1cnc2ccccc2n1	none
Cc1ccc(NC(=O)COC(=O)CCc2nc3ccccc3c(=O)[nH]2)cc1Cl	p97 ATPase inh 16 | p97 confirm inactive
O=C(N/N=C/c1c[nH]c2ccccc12)c1cc(-c2ccc(-c3ccccc3)cc2)n[nH]1	p97 ATPase inh 17 | p97 confirm inactive
COc1cccc(CN(C)C(=O)c2cc(COc3ccc4ncccc4c3)on2)c1	none
O=C(O)c1ccccc1C(=O)NNc1ccc(F)cc1	none
O=C(O)c1cccc(Cn2c(Cl)c(/C=N/NC(=O)c3ccc(O)cc3)sc2=O)c1	none (no result: PMI act satM6P, G6PDH counter, DTT redox prof, PMI activator)
CCCCn1c(NC(=O)c2ccc(Br)o2)c(S(=O)(=O)c2ccccc2)c2nc3ccccc3nc21	p97 ATPase inh 46 | p97 confirm 22

Bioassay records deposited in PubChem BioAssay by several laboratories.
